# Most compounds without a hit are left out; they make up all but 3.8% or so of the library.
# OX1R antag-1: OX1R (HCRTR1) antagonists, primary screen, fluorescence, CHO/OX1R cells, Fluo-8 calcium, orexin A; Orexin/Hypocretin receptor type 1 (Homo sapiens), O43613; Fluo-8 calcium fluorescence; inhibition, % at 5 µM; hit rate 0.43% among 330,000; AID 434989, 2010;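 active = inhibition above its plate's threshold, mean inhibition of all tested compounds on the plate plus 3 SD, cut at about 37% in these data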;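 note: 0% = orexin A challenge wells and 100% = SB-334867-A antagonist wells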
# MPTP block: mitochondrial permeability transition pore inhibitors, primary screen, biochemical, isolated mouse mitochondria, absorbance; Ca2+ swelling absorbance, 30 min; inhibition, % at 10 µM; hit rate 1.4% among 360,000;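 active = inhibition of 50% or more, scaled per plate between neutral and stimulator controls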;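 note: 0% = DMSO wells given calcium and 100% = 1 mM EGTA wells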
# OX1R antag-2: antagonists of human orexin 1 receptor (OX1R) | Orexin/Hypocretin receptor type 1 (Homo sapiens), O43613 | OX1R-expressing cells, FRET antagonist read-out | inhibition, % at 6.6 µM | hit rate 1.8% among 330,000; in the data active = inhibition mostly above about 38%, no sharp cut-off; inactive = mostly below about 40%;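 note: 0% = agonist challenge alone and 100% = reference antagonist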
# CHO parental Ca: ATP-evoked calcium signal inhibitors, parental CHO, primary screen, counter-screen for OX1R antagonist project, cell-based, fluorescence, Fluo-8 calcium dye. parental CHO-K1, ATP-induced calcium, Fluo-8 fluorescence. inhibition, % at 5.6 µM. hit rate 0.63% among 330,000. AID 463079, 2010;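 active = inhibition above that plate's mean sample inhibition plus 3 SD, cut at about 26% in these data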;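 note: 0% = ATP-challenged DMSO wells and 100% = DMSO wells without ATP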
#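 material = parental CHO cells | also added = ATP as calcium-mobilizing challenge | dosing = single point at 5.6 µM | detection = intracellular calcium via Fluo-8 no-wash fluorescent dye | read-out = % inhibition | benchmarks = low control ATP plus DMSO, high control DMSO only | repeats = one well per compound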
# GPR7 antag: GPR7 receptor antagonists, primary screen, cell-based, fluorescence, single concentration | AID 1861, 2009 | hit rate 1.1% among 290,000 | inhibition, % at 4.4 µM | GPR7-expressing cells, fluorescence antagonist assay; in the data active = inhibition above about 16%, passing the limit was not always enough;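 note: cells stimulated with the agonist NPW; 0% = agonist with vehicle and 100% = vehicle without agonist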
# Target sequence (P48145 whole entry, looked up): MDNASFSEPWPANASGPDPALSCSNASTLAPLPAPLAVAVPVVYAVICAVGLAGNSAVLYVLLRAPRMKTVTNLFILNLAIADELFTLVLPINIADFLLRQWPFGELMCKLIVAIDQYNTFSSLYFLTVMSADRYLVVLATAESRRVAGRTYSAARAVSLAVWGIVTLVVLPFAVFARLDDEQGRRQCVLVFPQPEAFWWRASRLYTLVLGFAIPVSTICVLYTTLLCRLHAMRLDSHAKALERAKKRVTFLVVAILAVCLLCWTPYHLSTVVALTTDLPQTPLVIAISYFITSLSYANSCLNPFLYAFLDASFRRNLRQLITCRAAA
# The depositor's hits bear a star; / = no result given.
SMILES,OX1R antag-1,MPTP block,OX1R antag-2,CHO parental Ca,GPR7 antag
O=C(COC(=O)c1cc([N+](=O)[O-])ccc1N1CCOCC1)Nc1ccc(Cl)cn1,-22,-1,52*,-15,9
COc1cccc(C(=O)c2ncc(C(F)(F)F)cc2Cl)c1,-3,-1,4,2,-4
CCCCn1nnnc1C(c1cc2ccccc2o1)N1CCOCC1 (stereo not given),/,1,/,/,/
O=C(CN1CCN(S(=O)(=O)N2CCCCC2)CC1)Nc1ccc(Cl)c(Cl)c1,-5,1,21,32*,1
CC(=O)Nc1ccc(-c2cc3ccccc3o2)cc1,16,6,24,7,20*
Cc1cccc(N(Cc2ccccc2)C(=O)CN2C(=O)NC3(CCCC3)C2=O)c1,-16,0,1,-19,/
Cc1ccc(C(=O)NNC(=S)NC(=O)c2ccco2)cc1,64*,6,11,66*,5
Cc1cc(C)n2nc(N)c(N=Nc3cccc(Cl)c3)c2n1,-17,-1,51*,-3,-4
CN1C(=O)CSc2ccc(NC(=O)N3CCN(c4ccccc4)CC3)cc21,-22,4,11,-14,-15
Nc1nnc(/C=C/c2ccccc2Cl)s1,-11,3,18,-10,-10
C=CCn1c(C)cc(C(=O)CSc2nc3ccccc3c(=O)[nH]2)c1C,55*,15,61*,55*,-6
O=c1c2c([N+](=O)[O-])cc([N+](=O)[O-])cc2sn1Cc1ccccc1,71*,4,35,54*,5
O=C(c1cccc(Cl)c1)N1CCN(CCCc2ccccc2)CC1,-30,-1,-1,-17,12
Cn1ccsc1=NC(=O)c1ccc([N+](=O)[O-])o1,-2,1,105*,-3,-6
O=C(NCC(=O)N(Cc1cccs1)C(C(=O)NC1CCCCC1)c1ccco1)c1ccco1 (stereo not given),-21,-1,7,-22,-9
Cc1ccc(NC(=O)CN(C)CC(=O)Nc2ccccc2Oc2ccccc2)cc1,-15,0,7,-7,3
Cc1c(CCC(=O)O)c(=O)oc2cc(OCc3ccccc3F)ccc12,5,0,12,-4,-8
O=C(c1cccnc1)c1ncc(C(F)(F)F)cc1Cl,-14,-1,-1,0,-18
O=C(CSc1nnc(-c2ccccc2)n1Cc1ccco1)Nc1ccc2c(c1)OCCO2,-14,6,48*,-10,18
O=C(c1ccccc1)N1CCN(c2ccc([N+](=O)[O-])c(NCC3CCCO3)c2)CC1 (stereo not given),-9,-6,20,-10,1
Cc1ccc(S(=O)(=O)/N=C2/NC(=O)/C(=C\c3ccccc3)S2)cc1,4,30,33*,10,/
O=C(O)Cn1c(O)c(C2=c3ccccc3=NC2=O)sc1=O,-9,-1,47*,-3,2
Cc1ccc(C)c(C(=O)COC(=O)c2nn(C)c(=O)c3ccccc23)c1,-1,0,33*,-27,/
O=C(CCCN1C(=O)/C(=C\c2ccccc2)SC1=S)N1CCOCC1,46*,2,32,33*,/
c1coc(-c2nc3ccccc3nc2-c2ccco2)c1,-3,2,43*,-23,-2
SMILES,OX1R antag-1,MPTP block,OX1R antag-2,CHO parental Ca,GPR7 antag
O=C1c2cccc3cccc(c23)C(=O)N1CCCn1ccnc1,6,3,55*,-3,/
CC(C(=O)Nc1ccccc1Br)c1ccc([N+](=O)[O-])cc1 (stereo not given),5,2,15,-8,10
COc1ccccc1N1CCN(S(=O)(=O)c2ccc(-n3cnnn3)cc2)CC1,-14,-2,11,-12,-16
O=S(=O)(c1ccccc1)c1ccc(N2CCCCCC2)cc1,-17,0,24,37*,-24
COC(=O)c1ccccc1NC(=O)c1cccnc1,-10,3,2,-7,-12
CN(C)c1ccc(/C=C/c2nc3ccccc3c(=O)n2-c2ccc(C(=O)O)cc2)cc1,83*,0,14,64*,17
